Bioassay records from PubChem.
An excerpt weighted towards active compounds, which were near 4.2% of everything screened.
Lipid droplet: hepatic lipid droplet formation modulation. AML12 mouse hepatocytes, oleate lipid droplets, BODIPY imaging. inhibition, % at 6.5 µM. 240,000 tested, 0.4% active. AID 1656;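 active = lipid droplet intensity inhibited by at least 50%, with more than 500 cells counted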
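System: AML12 hepatocytes (mouse). Probe or stimulus: oleic acid at 100 µM to induce lipid droplet formation. Times: overnight treatment with compound plus oleate. Detection: Image-based BODIPY and DAPI two-channel analysis. Evaluation: percent inhibition of filter-corrected integrated lipid droplet intensity per well.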
TMEM16A act: mouse TMEM16A channel activation, primary screen | B-score at 10 µM | AID 623877 | HEK293 TMEM16A/YFP-H148Q/I152L, iodide quench fluorescence; hits give low values | 340,000 tested, 0.3% active | Q8BHY3;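 active = fluorescence-ratio B-score plate-corrected deviation score at least 3 library SD below zero, with starting fluorescence score within 5 deviations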;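 also: channel opened by trigger with iodide after compound preincubation; score built on the fluorescence ratio of max minus min over baseline; more negative score means more quench and so TMEM16A activation or potentiation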
Target sequence (Q8BHY3 whole entry, looked up): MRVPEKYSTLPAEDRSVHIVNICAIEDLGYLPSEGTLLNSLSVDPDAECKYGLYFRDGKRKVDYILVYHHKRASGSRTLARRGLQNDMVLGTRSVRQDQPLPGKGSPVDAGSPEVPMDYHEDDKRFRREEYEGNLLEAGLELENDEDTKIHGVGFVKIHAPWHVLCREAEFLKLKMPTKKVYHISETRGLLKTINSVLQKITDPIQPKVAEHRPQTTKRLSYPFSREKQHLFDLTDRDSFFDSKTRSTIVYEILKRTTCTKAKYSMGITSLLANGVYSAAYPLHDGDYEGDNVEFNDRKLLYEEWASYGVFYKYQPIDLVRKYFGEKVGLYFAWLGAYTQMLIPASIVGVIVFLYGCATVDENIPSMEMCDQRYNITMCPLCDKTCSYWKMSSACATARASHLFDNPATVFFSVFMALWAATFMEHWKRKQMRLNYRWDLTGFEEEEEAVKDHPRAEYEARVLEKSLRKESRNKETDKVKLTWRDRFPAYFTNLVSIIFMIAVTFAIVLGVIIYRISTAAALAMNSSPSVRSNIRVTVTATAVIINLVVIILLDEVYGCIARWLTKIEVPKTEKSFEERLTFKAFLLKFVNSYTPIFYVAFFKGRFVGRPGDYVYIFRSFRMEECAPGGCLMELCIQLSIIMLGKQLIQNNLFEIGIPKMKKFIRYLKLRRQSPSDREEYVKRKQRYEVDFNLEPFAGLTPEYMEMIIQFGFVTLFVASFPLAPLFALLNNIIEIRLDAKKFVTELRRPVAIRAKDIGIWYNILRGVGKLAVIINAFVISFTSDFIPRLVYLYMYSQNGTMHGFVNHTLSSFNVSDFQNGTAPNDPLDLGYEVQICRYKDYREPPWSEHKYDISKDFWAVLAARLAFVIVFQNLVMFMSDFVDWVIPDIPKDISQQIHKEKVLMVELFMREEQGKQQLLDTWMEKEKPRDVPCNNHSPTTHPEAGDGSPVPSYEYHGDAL
UPR XBP1 act: activators of adaptive arm of unfolded protein response (XBP1). activation, % at 20 µM. CHO-XBP1 luciferase reporter, IRE1-XBP1 UPR activation, luminescence; percent of tunicamycin response, DMSO as zero. 330,000 tested, 0.33% active;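 active = versus positive control, 20 µM dose yields 30% or more activation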;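 also: 100% = tunicamycin at 10 µg/mL and 0% = DMSO only wells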
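Material: CHO cell line with stable XBP1 luciferase reporter; buffer or medium: F12 medium containing 10% fetal bovine serum; compound: single point, 20 µM final compound, 1% DMSO; incubation: 6 h treatment, 37 °C; measured by: glow luminescence from Steady-Glo reagent; evaluation: activation, % of tunicamycin; control set: tunicamycin high, DMSO low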
UPR CHOP act: apoptotic UPR (CHOP) activation | CHO-CHOP luciferase reporter, luminescence; percent of tunicamycin response over DMSO baseline | activation, % at 10 µM | 330,000 tested, 0.34% active;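 active = at 10 µM dose, activation of 40% or more, normalized to positive control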;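 also: 100% = tunicamycin at 10 µg/mL and 0% = DMSO alone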
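Material: CHO-CHOP cells, stable luciferase reporter of PERK-eIF2a-CHOP signalling; quantity: 500 reporter cells seeded per well; buffer or medium: F12 medium containing 10% fetal bovine serum; compound: one dose, 10 µM in 0.5% DMSO; incubation: 6 h compound treatment, 37 °C; measured by: Steady-Glo luciferase luminescence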
ANO1 block: inhibitors of mouse TMEM16A calcium-activated chloride channel. Q8BHY3. HEK293 TMEM16A/YFP iodide influx fluorescence, ionomycin. normalized B-score (activity score, 25-100; higher = stronger inhibition) at 10 µM. 310,000 tested, 1.2% active;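 active = ratio plate-corrected score three or more library SD toward inhibition, starting fluorescence score within five deviations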;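 also: score derived from kinetic fluorescence span divided by baseline fluorescence per well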
CHOP inhibitor: inhibitors of CHOP induction in ER stress response | inhibition, % at 10 µM | CHO-K1 CHOP-promoter luciferase, tunicamycin-induced, 15-18 h | 220,000 tested, 3.8% active | AID 2732;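 active = compounds that reduced the stress-induced luciferase reporter signal by more than about 70% of percent inhibition, limit read from the data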;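 also: 0% = tunicamycin plus vehicle and 100% = wells without tunicamycin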
The depositor's hits bear a star; i = inactive; . = no result given.

SMILES	Lipid droplet	TMEM16A act	UPR XBP1 act	UPR CHOP act	ANO1 block	CHOP inhibitor
Cc1ccc(-n2nc3c([n+]2[O-])CCc2c-3no[n+]2[O-])cc1	.	i	-6	-1	i	90*
Cc1ccccc1-c1nc2sc3c(c2c(=O)n1N)CCCC3	-5	i	1	3	i	31
COc1ccc(C)cc1S(=O)(=O)N(CC(=O)O)c1ccccc1	-5	i	-3	0	i	16
CC(NC(=O)CN1C(=O)NC(Cc2ccccc2)(Cc2ccccc2)C1=O)C12CC3CC(CC(C3)C1)C2 (centres undefined)	6	i	-1	-1	i	84*
COc1c(C)cc(C(=O)C2CCCN(C(=O)CCc3scnc3C)C2)cc1C (centres undefined)	-7	i	-1	0	i	14
O=c1cc(O)nc(SCc2ccccc2)n1-c1ccc(Cl)cc1	25	i	-1	0	i	5
Cc1cccc(C)c1NC(=O)c1ccc(OCc2c(C)noc2C)cc1	.	i	-2	1	.	.
Cc1ccc(C2=NNC(=O)C(c3ccc(Cl)cc3)C2)cc1 (centres undefined)	3	i	1	-2	i	96*
O=S(=O)(NCC(c1cccnc1)N1CCN(c2ccc(F)cc2)CC1)c1ccc(F)cc1 (centres undefined)	-2	i	0	1	i	94*
COc1ccc(N=C2NC(=O)/C(=C\C=C\c3ccccc3)S2)cc1	11	i	-3	0	i	65
Cc1cc(-n2c(C)cc(C(=O)CSc3nc4ccccc4c(=O)n3Cc3ccco3)c2C)no1	-3	-9.1*	-4	0	i	0
CC(=O)c1cccc(NC(=O)/C=C/c2ccc([N+](=O)[O-])s2)c1	0	i	.	.	.	74*
CC(C)N(C(=O)CSc1ncnc2sc(-c3ccccc3)cc12)C(C)C	-24	i	2	2	25*	29
CCC1CCCCN1c1cc(C)nc2cc(-c3cccc(C)c3)nn12 (centres undefined)	-3	i	-2	0	i	87*
Cc1cc(C)cc(C(=O)NC(=S)Nc2cccnc2)c1	-4	i	0	3	i	.
Cc1ccc(-c2nn(-c3ccccc3)cc2CSC(=N)N)cc1	.	i	1	3	25*	60
CCCCCCNCc1c(F)cccc1Cl	-19	i	-1	0	i	14
COc1ccc(C(=O)N2CCN(c3ncnc4c(-c5ccccc5)nsc34)CC2)cc1	-19	i	.	.	.	41
CC(NC(=O)C1=CC=CN2CCS(=O)(=O)N=C12)c1ccc(Cl)c(Cl)c1 (centres undefined)	.	i	-1	1	.	.
O=C(OCc1ccccc1)N(CCCCN(CCCNCc1ccccc1)C(=O)OCc1ccccc1)CCCNCc1ccccc1	.	-5.4*	.	.	.	.
O=S(=O)(c1ccc(SCc2ccc(Cl)cc2)nc1)N1CCCC1	.	i	1	-3	.	.
Cc1ccc(Sc2cnc3ccccc3n2)cc1	-3	i	1	3	i	86*
Cc1sc2ncnc(NCC3COc4ccccc4O3)c2c1C (centres undefined)	-51	i	.	.	i	76*
CCC(C)c1ccc2oc(-c3ccc(NC(=O)Cn4cnc5c(=O)n(C)c(=O)n(C)c54)cc3)nc2c1 (centres undefined)	-5	i	25	22	i	79*
CCc1nn2cc(C(=O)c3cc(Cl)ccc3O)cnc2c1-c1ccc(F)cc1	-30	i	-1	0	100*	28
SMILES	Lipid droplet	TMEM16A act	UPR XBP1 act	UPR CHOP act	ANO1 block	CHOP inhibitor
N#C/C(=C\c1ccc(-c2ccc([N+](=O)[O-])cc2)o1)C(=O)Nc1nc(-c2cccs2)cs1	18	i	8	2	i	47
CCCCCc1c(C)nc(Nc2ccc(F)cc2)[nH]c1=O	5	i	-2	0	i	82*
Cc1ccc(NC(=S)N(CCN2CCCCC2)Cc2ccco2)cc1Cl	36	-5.1*	-4	-2	i	18
O=C(NCCc1ccc(F)cc1)N[C@@H](Cc1ccccc1)C(=O)O	-8	i	-4	3	i	.
Cc1cccc(C(C)C)c1NC(=O)C(C)OC(=O)Cc1n[nH]c(=O)c2ccccc12 (centres undefined)	.	i	1	-1	i	.
CCOC(=O)N1CCN(c2ccc(C(=O)c3cccc(F)c3)cc2)CC1	-11	i	-4	1	25*	11
N#CC(Nc1ccccc1)c1ccccc1OCc1ccccc1 (centres undefined)	-1	i	0	1	i	89*
COc1ccc(-c2cc(C)no2)cc1S(=O)(=O)NCCCN1CCCCCC1	10	i	0	-1	i	.
C#CCOCCOCCOCCNc1nc(N2CCN(C(=O)CCCCCCCCCCNC(=O)[C@H]([C@@H](C)CC)n3cc(CCCCCN)nn3)CC2)nc(N2CCN(C(=O)CCCCCCCCCCNC(=O)[C@@H]([C@H](C)O)n3cc(C)nn3)CC2)n1	.	-12*	18	3	i	.
Cn1c(=O)c2nc(NCc3ccccc3)cnc2n(C)c1=O	.	i	-4	-1	i	-5
CCc1nnc(NC(=O)CSc2nc(-c3ccccc3)cc(-c3ccc(F)cc3)c2C#N)s1	.	i	1	-1	i	84*
O=C(COc1ccc(Cl)cc1Cl)N/N=C/c1cccnc1	0	i	-2	2	i	.
CC1CC2=C(NC(=S)NC2c2cccc(F)c2)/C(=C/c2cccc(F)c2)C1 (centres undefined)	-44	i	.	.	.	86*
CCn1cc(S(=O)(=O)N2CCc3ccccc3C2)cn1	25	i	-4	0	i	.
Cc1ccc(C=C2C(Cl)=C(Cl)C(Cl)=C2Cl)cc1	-15	.	-4	-4	i	107*
Cc1nn(-c2ccccc2)c2ncc(C(=O)c3cc(Cl)ccc3O)cc12	-4	i	-1	1	i	44
O=C(Cc1csc(-c2ccccc2)n1)Nc1ccc(C(F)(F)F)cc1	-15	i	-1	0	i	83*
COCCCN(C(=O)c1ccccc1F)c1nc(-c2ccc(OC)cc2)cs1	-10	i	-3	1	i	.
Cc1cccc(-n2c(C)nc3cc(C(=O)N4CCOCC4)ccc32)c1	-3	i	0	4	i	.
